Measurements of several laboratories.
Compare with care: the assays were run in different laboratories.
Observed: cell growth or viability

SMILES	cell line	assay	conditions	measurement	value
CCNc1nc(Nc2ccc(F)c(Cl)c2)c2ccccc2n1	Vero	MTT	500 µg/mL	viability	6.91%
CC(C)=CCc1c(O)c(CC=C(C)C)c2occ(-c3ccc(O)cc3)c(=O)c2c1O	RAW264.7	MTT	100 µg/mL, 24 h	viability	91.4%
COc1ccc2c(Cc3ccccc3F)c3[n+](cc2c1OC)CCc1cc2c(cc1-3)OCO2	L929	CCK-8	24 h	IC50	19.9 µM
COC(=O)c1[nH]cc(-c2c[nH]c3ccc(Cl)cc23)c1-c1c[nH]c2ccc(Cl)cc12	RAW264.7	resazurin	72 h	CC50	> 10 µM
O=S(=O)(NNc1nnc(Cl)c2ccccc12)c1ccc(F)cc1	Vero	MTT	500 µg/mL	viability	4.75%
Cn1cnc2c1c(=O)n(CC(=O)Nc1c(Cl)cccc1Cl)c(=O)n2C	Vero	MTT	250 µg/mL	viability	70.7%
C=C1CC[C@@H](O)[C@]2(C)CC[C@H]3C(=C)C(=O)O[C@@H]3[C@@H]12	CHO-K1	MTT	72 h	CC50	31.3 µM
CC(=O)O[C@H]1C(=O)[C@@]2(C)[C@H]([C@H](OC(=O)c3ccccc3)[C@]3(O)C[C@H](OC(=O)[C@H](O)[C@@H](NC(=O)c4ccccc4)c4ccccc4)C(C)=C1C3(C)C)[C@]1(OC(C)=O)CO[C@@H]1C[C@@H]2O	SMMC-7721	MTT	48 h	IC50	4.27 µM
Fc1ccc(NCc2ccc(Oc3ccccn3)cc2)cc1	Vero	MTT	72 h	CC50	> 300 µM
